Screening data deposited in PubChem BioAssay by Sanford-Burnham Center for Chemical Genomics.
Sampled rows, rich in hits. Any-hit rate of the full collection: about 1.1%.
G6PDH CS: counter-screen for G6PDH assay hits: L. mesenteroides G6PDH inhibition | Purified L. mesenteroides G6PDH, diaphorase/resazurin coupled fluorescence, 45 min | inhibition, % at 5 µM | 0.12% of 200,000 active | AID 1020; in the data active = inhibition above about 50%
PMI act satM6P: activators of human phosphomannose isomerase at near-saturating mannose 6-phosphate; coupled PMI enzyme assay, resazurin fluorescence, 20 min; hits give high values; 1 = untreated enzyme, 0 = substrate-free blank; activation factor at 20 µM; 0.34% of 190,000 active;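 active = activation factor of 2 or more at 20 µM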
Target sequence (P34949 whole entry, looked up): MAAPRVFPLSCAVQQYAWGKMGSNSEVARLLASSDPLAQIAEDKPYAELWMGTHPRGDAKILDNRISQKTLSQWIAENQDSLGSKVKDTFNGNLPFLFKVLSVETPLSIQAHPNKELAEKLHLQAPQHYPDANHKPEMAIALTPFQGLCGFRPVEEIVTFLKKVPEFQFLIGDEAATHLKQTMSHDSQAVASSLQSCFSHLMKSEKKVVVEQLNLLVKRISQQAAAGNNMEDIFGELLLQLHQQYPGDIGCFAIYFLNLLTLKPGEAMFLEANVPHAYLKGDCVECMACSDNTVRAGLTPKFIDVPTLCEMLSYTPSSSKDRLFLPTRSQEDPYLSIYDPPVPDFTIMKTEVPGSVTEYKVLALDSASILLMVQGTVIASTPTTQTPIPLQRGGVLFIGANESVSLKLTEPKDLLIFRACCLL
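Material: human phosphomannose isomerase with PGI, G6PDH, diaphorase coupling enzymes. Quantity: 15 ng/mL PMI. Medium: HEPES pH 7.4 buffer with MgCl2 and Tween-20. Reagent: Near-saturating mannose-6-phosphate, 1.0 mM. Compound: 20 µM single dose. Times: enzyme reaction with compound 20 min at room temperature. Detection: resorufin fluorescence at Ex 544/Em 590 nm.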
Diaph inh CS: counter-screen for diaphorase-based assays: diaphorase inhibitors and chemical oxidizers; diaphorase resazurin-to-resorufin fluorescence, NADH, 16 min; bacterial (C. kluyveri) enzyme, not human; inhibition, % at 20 µM; 0.69% of 190,000 active; AID 1217;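 active = primary screen inhibition at 20 µM above a set limit, cut at about 50% in these data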;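 note: plate controls were DMSO with full reaction for no effect and wells lacking NADH for full effect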
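Test system: Clostridium kluyveri diaphorase enzyme / Quantity: diaphorase at 0.14 U/mL in enzyme working solution / Incubation: 16-min room-temperature incubation before reading / Benchmarks: NADH-free wells as positive control, DMSO-only neutral wells / Signal: resorufin fluorescence 544/590 nm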
PMI act: phosphomannose isomerase (human) activation; 0.005% of 190,000 active; AID 1214; activation factor at 20 µM; purified human PMI, coupled resazurin fluorescence, 20 min; hits give high values; 1 = vehicle control, 0 substrate-free wells;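 active = activation factor of 2 or more at 20 µM, relative to plate controls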
Diaph act CS: counter-screen for diaphorase-based assays: diaphorase activators and chemical reducers | Diaphorase/resazurin coupled assay, resorufin fluorescence, 16 min; hits give high values; 1 = vehicle wells, 0 = NADH-free wells | activation factor at 20 µM | 0.005% of 190,000 active | AID 1229;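 active = diaphorase activity raised at least twofold by the compound at 20 µM; inactive = activation factor below 2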
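Material: purified diaphorase enzyme from Clostridium kluyveri / Medium: HEPES pH 7.4 buffer with MgCl2 and Tween 20 / Schedule: enzyme reaction of 16 min at room temperature / Measured by: resorufin fluorescence, excitation 544 nm, emission 590 nm / Evaluation: rise in resorufin formation, marking diaphorase activation or chemical reduction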
An asterisk follows results filed as active.

SMILES	G6PDH CS	PMI act satM6P	Diaph inh CS	PMI act	Diaph act CS
CCOC(=O)c1sc2nc(C(C)C)c3c(c2c1N)CC(C)(C)OC3	5	1	55*	1.1	0.5
CCCn1c(N)c(C(=O)COC(=O)c2c(C)noc2C)c(=O)n(C)c1=O	8	1	20	1	0.8
CCSc1cc(C2C(C(=O)OC)=C(C)NC3=C2C(=O)CCC3)c(C)o1 (stereo unspecified)	7	2.1*	6	1.1	0.9
Cc1cc(Br)ccc1OCC(=O)NNC(=O)c1cnccn1	0	0.8	25	0.8	0.8
Cc1[nH]n(-c2ccccc2)c(=O)c1/C=N/NC(=O)COc1ccccc1[N+](=O)[O-]	-1	0.4	53*	0.9	0.5
O=C(Cc1ccc(-c2ccccc2)cc1)OCC(=O)N1CCCC1=O	7	0.8	14	0.9	0.9
CCOc1ccc(N2CC(C(=O)NC3=NCCS3)CC2=O)cc1 (stereo unspecified)	7	0.9	35	0.8	0.7
COc1ccc2c(c1)-c1nc(/N=C/c3ccccc3O)sc1CC2	-6	0.2	54*	0.3	0.5
Cn1c(=O)[nH]c(=O)c2c1nc(Br)n2C/C=N/Nc1ccccc1	12	3*	-14	2*	1.1
NC(=O)NC(=O)COC(=O)c1cccc(NS(=O)(=O)/C=C/c2ccccc2)c1	4	0.9	20	0.9	0.8
CCOCCCNC(=O)c1ccc(N2CCCC2)c(NS(=O)(=O)c2ccc(C)cc2)c1	8	1.5	11	1.5	0.9
COc1ccc(N2CSC3=C(C#N)C(c4cccs4)CC(=O)N3C2)cc1 (stereo unspecified)	38	0.9	53*	1.1	0.5
Clc1cccc(Cl)c1CNc1ccc(N2CCCC2)cc1	14	0.2	76*	0.1	0.2
C/C(CC(=O)N1CCN(C=O)CC1)=N\NC(=O)c1cc2ccccc2cc1O	3	0.2	88*	0.2	0.1
CC(C)(C)C(=O)Cn1nc(Cl)nc1Cl	3	1.1	-9	1.2	1.1
Cc1cccc(C)c1N1CCN(C(=O)N2CCCCC2)CC1	8	2*	10	1.6	0.9
CCOc1cc(/C=C2\N=C(SC)SC2=O)cc([N+](=O)[O-])c1OC(C)=O	6	0.6	81*	0.8	0.2
O=c1c2cn[nH]c2[nH]c(=S)n1-c1ccccc1	7	1	61*	1	0.4
Cc1onc(C(=O)NCc2ccccn2)c1[N+](=O)[O-]	0	1	1	1	1
S=C(N=Nc1ccccc1)NNc1ccccc1	1	2.7*	12	1.8	0.9
O=C(CSc1nnc(CCCN2C(=O)c3cccc4cccc(c34)C2=O)n1-c1ccccc1)N1CCN(CCO)CC1	-13	0.9	59*	0.8	0.4
Cc1ccc(N2CSC3=C(C#N)C(c4cccs4)CC(=O)N3C2)cc1 (stereo unspecified)	22	1.7	46	1.3	0.5
Cc1cccc(/C=N/Nc2cc(N3CCOCC3)nc(N3CCOCC3)n2)c1	30	0.3	72*	0.2	0.3
CSC1=NC(C(Cl)(Cl)Cl)N=C(c2ccccc2)N1 (stereo unspecified)	3	1	15	1.1	0.9
CCOC(=O)C(NC(=O)N(C)C)(Nc1sc(C)c(CC)c1C#N)C(F)(F)F (stereo unspecified)	1	0.9	16	0.8	0.8
COc1cc(O)c2c(c1)OC(c1ccc(O)cc1)CC2=O (stereo unspecified)	5	0.7	57*	1	0.4
CC(=O)c1ccc(NC(=O)CSc2nnc(-c3ccco3)c(-c3ccco3)n2)cc1	38	0.5	81*	0.8	0.2
CC1CC1C(=O)Nc1nc(-c2cccs2)c(-c2cccs2)s1 (stereo unspecified)	8	0.9	27	0.9	0.7
Cc1cc(C)c2cc(CN(Cc3ccco3)C(=S)NCC3CCCO3)c(=O)[nH]c2c1 (stereo unspecified)	16	1	16	0.9	0.8
